Assay [1] in a line: inhibitors of TNFa-induced NFkB p65 translocation, primary screen, imaging, HUVEC, MLSMR starter and 10KST1 sets (AID 438;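 active = inhibition above 20% together with a positive visual image hit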;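 also: compound added about 3h40 before a 20 min TNFalpha stimulation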;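 as to inhibition: signal is the nuclear over cytoplasmic p65 intensity ratio per well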). The conditions noted are these: HUVEC TNFa-induced p65 nuclear translocation; cell count: measured here: nuclei count (cytotoxicity indicator), at 2.08 µM; inhibition: at 2 µM, stronger effect = higher value, 0% TNFa-plus-vehicle, 100% no-TNFa wells.
Assay [2] is described as follows: reduction of polyQ htt aggregates in cells – imaging, exon1htt(103Q)mCFP cells, high-content imaging, primary screen (AID 483).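 Also: compound exposure lasted 3 days before fixation.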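 As to nuclei count: percent of the per-plate median nuclei count of sample wells.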 The following applies: exon1htt(103Q)mCFP cell line, aggregate imaging, at 2 µM; inhibition of aggregation: stronger effect = higher value; nuclei count: measured here: cell count, toxicity.
A short description of assay [3]: endothelial E-selectin expression blockers – imaging, HUVEC, immunofluorescence, MLSMR starter and 10KST1 sets, primary screen (AID 487;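 active = visually confirmed hit in the image check and inhibition above 20%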;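 as to inhibition: signal is fraction of cell area covered by stained E-selectin grains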;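 as to nuclei count: 100% = median nuclei count of all wells on the same plate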). The following applies: HUVEC TNFalpha-induced E-selectin immunofluorescence imaging, at 2 µM; inhibition: stronger effect = higher value; nuclei count: measured here: cell number, toxicity.
Assay [4] deals with Voltage-gated potassium channel subunit beta-2 (Rattus norvegicus) (UniProt P62483). The assay can be described thus: inhibitors of rat Kvbeta2 reductase activity – biochemical, NADPH fluorescence, primary screen (AID 622;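 active = fluorescence slope higher than the sample average by over 3 SD, cut at about -0.22 in these data, passing the limit was not always enough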;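 also: slope of raw intensity against log time taken from 70 to 1610 s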). The conditions noted are these: recombinant KvBeta, 4-cyanobenzaldehyde reduction, at 10 µM, stronger effect = higher value.
Assay [5] shares this target. The assay can be described thus: enhancers of rat Kvbeta2 NADPH turnover – biochemical, NADPH fluorescence, primary screen (AID 623;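 active = NADPH fluorescence slope more negative than the mean of all samples by about 3 SD, 99.7% confidence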;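 also: fluorescence intensity change per second fitted from 20 to 320 s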). The following applies: Recombinant KvBeta, NADPH fluorescence decrease slope, 10 min; at 10 µM; stronger effect = lower value.
In assay [6] the target is Muscarinic acetylcholine receptor M4 (Homo sapiens) (UniProt P08173). Briefly: M4-linked GIRK flux change, two-sided – cell-based, HEK293 M4/GIRK, thallium flux, BTC-AM, M4 allosteric agonist project, primary screen (AID 625;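 active = fluorescence slope after compound addition differing from the mean of all tested samples at 99.7% confidence, mostly higher but some lower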;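 also: thallium influx through GIRK channels coupled to M4 in HEK293 cells with BTC-AM dye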). The following applies: at 10 µM, actives lie on both sides. A digest of the protocol:
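Material: HEK293 cells with M4 receptor and GIRK channels; Times: cells overnight at 37 °C, BTC-AM loading 1 h, reads 2 min total; Technique: kinetic BTC-AM fluorescence sampled at 1 Hz, 10 s pre-addition baseline; Read-out basis: slope over 15–24 s of trace normalized to starting intensity; Controls: carbachol positive, DMSO negative.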

Assay [7] in a line: blockers of RIG-like receptor reporter activation – cell-based, Sendai virus stimulus, luciferase, 10K MLSCN set, TLR/RLR signaling modifier project, primary screen (AID 602276;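 active = inhibition at or above 50% at 10 µM; inactive = inhibition below 50%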;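 also: firefly luciferase from ISG56 promoter only with Renilla not read in this screen; 0% = Sendai virus plus DMSO and 100% = medium plus DMSO without virus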). The following applies: HEK293 RL24 IRF3 luciferase reporter, at 10 µM, stronger effect = higher value. A general note: Reporter assays use an easily measured gene product as a stand-in for the process of interest.

Assay [8] can be described thus: TLR3 IRF3 reporter activation blockers – cell-based, poly I:C stimulus, luciferase, 10K MLSCN set, primary screen (AID 602277;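 active = inhibition of the reporter signal at or above 50%; inactive = inhibition below 50%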). The conditions noted are these: HEK293-TLR3 RL24 IRF3 luciferase reporter, at 10 µM, stronger effect = higher value.

Active and inactive are the calls of the source.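 The calls were made as follows, unless noted: active = visual image review flags a hit and inhibition of aggregation exceeds 20%; inconclusive = visual hit but inhibition at or below 20%; inactive = no hit on visual image review.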

The values that follow come from PubChem BioAssay.

Sequence of Muscarinic acetylcholine receptor M4 (Homo sapiens) (P08173 whole entry, looked up): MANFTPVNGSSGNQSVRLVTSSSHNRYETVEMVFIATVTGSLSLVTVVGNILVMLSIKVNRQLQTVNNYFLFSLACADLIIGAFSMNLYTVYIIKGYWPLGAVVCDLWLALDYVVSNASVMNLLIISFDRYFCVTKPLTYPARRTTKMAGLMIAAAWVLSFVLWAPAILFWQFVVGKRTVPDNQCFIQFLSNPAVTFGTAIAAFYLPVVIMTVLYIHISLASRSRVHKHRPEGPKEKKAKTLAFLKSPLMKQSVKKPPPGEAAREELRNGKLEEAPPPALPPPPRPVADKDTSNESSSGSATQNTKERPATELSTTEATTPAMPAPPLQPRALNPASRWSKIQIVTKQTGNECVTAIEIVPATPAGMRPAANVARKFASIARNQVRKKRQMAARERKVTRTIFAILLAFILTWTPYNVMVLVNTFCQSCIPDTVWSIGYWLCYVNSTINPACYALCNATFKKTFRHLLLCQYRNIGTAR
Sequence of Voltage-gated potassium channel subunit beta-2 (Rattus norvegicus) (P62483 whole entry, looked up): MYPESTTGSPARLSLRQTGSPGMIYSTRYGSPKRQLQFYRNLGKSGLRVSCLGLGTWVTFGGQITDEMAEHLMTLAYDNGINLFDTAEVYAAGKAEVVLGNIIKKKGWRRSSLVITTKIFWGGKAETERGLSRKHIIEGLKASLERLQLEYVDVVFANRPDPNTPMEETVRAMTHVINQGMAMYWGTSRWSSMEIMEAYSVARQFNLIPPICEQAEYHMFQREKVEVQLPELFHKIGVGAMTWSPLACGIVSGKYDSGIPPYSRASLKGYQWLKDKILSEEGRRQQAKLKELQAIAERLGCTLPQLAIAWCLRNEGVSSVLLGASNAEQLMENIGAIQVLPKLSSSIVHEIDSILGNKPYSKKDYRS

As to `O=C(Nc1nccs1)c1ccc(Cl)c(S(=O)(=O)N2CCCCC2)c1`, the cell count in assay [1] worked out at 355. Besides, the inhibition was 1.3% (inactive) in assay [1], -4.7% (inactive) in assay [3], 8.7% (inactive) in assay [7] and 7.95% (inactive) in assay [8]. The inhibition of aggregation in assay [2] was 30.8% (active). The nuclei count in assay [2] amounted to 109%; in assay [3], 117%. Besides, the fluorescence slope was -0.311 (inactive) in assay [4] and 0.00573 (inactive) in assay [6]. Further, the NADPH fluorescence slope in assay [5] was -3.8e-05 (inactive).
For `COc1ccc(/C(O)=C2/C(=O)C(=O)N(CC3CCCO3)C2c2cccc(OC)c2)cc1` (stereo not drawn), in assay [1], the cell count worked out at 717. For the same molecule, the inhibition was 3.9% (inactive) in assay [1], 36.2% (inactive) in assay [3], 14.7% (inactive) in assay [7] and 21.1% (inactive) in assay [8]. In assay [2], the inhibition of aggregation is -15.3% (inactive). Further, the figures for the nuclei count in assay [2] and in assay [3] were 118% and 97.6%, respectively. Also, the fluorescence slope in assay [4] was -0.429 (inactive); in assay [6], 0.00604 (inactive). Also, the NADPH fluorescence slope in assay [5] is -3.2e-05 (inactive).
Regarding `O=S(=O)(NCCc1csc(-c2ccccc2)n1)c1ccc2c(c1)OCCO2`, in assay [1], the cell count worked out at 363. Further, the inhibition in assay [1] is -13.3% (inactive); in assay [3], 29.5% (inactive); in assay [7], 14.6% (inactive); in assay [8], 9.91% (inactive). In addition, in assay [2], the inhibition of aggregation was 2.9% (inactive). Further, the values for the nuclei count in assay [2] and in assay [3] were 108% and 76.2%, respectively. In addition, the fluorescence slope was -0.622 (inactive) in assay [4] and 0.00312 (inactive) in assay [6]. Further, the NADPH fluorescence slope in assay [5] is 1e-06 (inactive).
Regarding `Nc1nnc(SCC(=O)N2CCc3ccccc32)n1-c1ccccc1`, in assay [1], the cell count came out at 449. Further, the inhibition was -3.6% (inactive) in assay [1], -79.9% (inactive) in assay [3], 17.7% (inactive) in assay [7] and 27.2% (inactive) in assay [8]. Further, in assay [2], the inhibition of aggregation was -2% (inactive). Further, the nuclei count in assay [2] was 94.9%; in assay [3], 111%. Further, the fluorescence slope is -0.542 (inactive) in assay [4] and 0.00439 (inactive) in assay [6]. In assay [5], the NADPH fluorescence slope is -4.3e-05 (inactive).
On to `Cc1ccccc1CS(=O)(=O)Cc1ccc(C(=O)NCCCN2CCOCC2)o1`, for which the cell count in assay [1] was 434. In addition, the inhibition in assay [1] is 5% (inactive); in assay [3], -156% (inactive); in assay [7] it was -17.1% (inactive); in assay [8] it was -16.4% (inactive). The inhibition of aggregation in assay [2] is -1.9% (inactive). In addition, the nuclei count worked out at 99% in assay [2] and 120% in assay [3]. The fluorescence slope in assay [4] is -0.586 (inactive); in assay [6] it was 0.00703 (inactive). For the same molecule, the NADPH fluorescence slope in assay [5] is -2.7e-05 (inactive).
As for `COc1ccccc1OC(=O)c1ccc(SC)cc1OC`, the cell count in assay [1] is 384. Besides, the inhibition in assay [1] is -15.2% (inactive); in assay [3], 7.8% (inactive); in assay [7], -1.26% (inactive); in assay [8], 2.42% (inactive). The inhibition of aggregation in assay [2] was 6.6% (inactive). Besides, the nuclei count in assay [2] was determined as 99.3%; in assay [3], 116%. Moreover, the values for the fluorescence slope in assay [4] and in assay [6] were -0.57 (inactive) and 0.00466 (inactive), respectively. Moreover, the NADPH fluorescence slope in assay [5] is -2.8e-05 (inactive).
Turning to `COc1cccc(OCc2nc3c4cnn(-c5ccccc5)c4ncn3n2)c1`, in assay [1], the cell count is 418. For the same molecule, the inhibition in assay [1] is -6.7% (inactive); in assay [3], -118% (inactive); in assay [7] it was 8.13% (inactive); in assay [8] it was -16.4% (inactive). The inhibition of aggregation in assay [2] was -8.8% (inactive). For the same molecule, the nuclei count was 104% in assay [2] and 110% in assay [3]. In addition, the fluorescence slope in assay [4] is -0.576 (inactive); in assay [6] it was 0.00593 (inactive). Further, in assay [5], the NADPH fluorescence slope was 1.4e-05 (inactive).
Turning to `O=C(CN1CCCN(S(=O)(=O)c2ccc(Br)cc2)CC1)Nc1ccc2cn[nH]c2c1`, the cell count in assay [1] came to 432. Moreover, the inhibition in assay [1] was -1.3% (inactive); in assay [3] it was -23.3% (inactive); in assay [7] it was -14.5% (inactive); in assay [8], 2.45% (inactive). For the same molecule, the inhibition of aggregation in assay [2] was 11% (inactive). Further, the nuclei count in assay [2] amounted to 103%; in assay [3] it was 134%. Moreover, the fluorescence slope in assay [4] is -0.517 (inactive); in assay [6] it was 0.00424 (inactive). In addition, the NADPH fluorescence slope in assay [5] was -0.000173 (inactive).
As to `CCOc1ccc(C2/C(=C(/O)c3ccccc3)C(=O)C(=O)N2CCCN(C)C)cc1OC` (stereo not drawn), in assay [1], the cell count worked out at 411. Moreover, the inhibition in assay [1] was -1.1% (inactive); in assay [3] it was -29.6% (inactive); in assay [7], 19.2% (inactive); in assay [8], 15.1% (inactive). In assay [2], the inhibition of aggregation was -13.7% (inactive). In addition, the results for the nuclei count in assay [2] and in assay [3] were 102% and 92.2%, respectively. For the same molecule, the fluorescence slope was -0.446 (inactive) in assay [4] and 0.00491 (inactive) in assay [6]. For the same molecule, the NADPH fluorescence slope in assay [5] was -4.1e-05 (inactive).
`Nc1nonc1NC(=O)CSc1nc2ccccc2s1`: the cell count in assay [1] stood at 519. The inhibition in assay [1] was -8.4% (inactive); in assay [3] it was -50.5% (inactive); in assay [7], -7.11% (inactive); in assay [8], 15.4% (inactive). Besides, in assay [2], the inhibition of aggregation is 39.8% (active). Besides, the nuclei count in assay [2] amounted to 61.2%; in assay [3], 103%. In addition, the fluorescence slope in assay [4] is -0.515 (inactive); in assay [6], 0.00565 (inactive). For the same molecule, the NADPH fluorescence slope in assay [5] is -0.000124 (inactive).
With `Cc1ccccc1NC(=O)c1ccccc1`, the cell count in assay [1] came out at 373. Besides, the inhibition in assay [1] was 1.7% (inactive); in assay [3], -49.6% (inactive); in assay [7], 1.39% (inactive); in assay [8], -13% (inactive). In addition, in assay [2], the inhibition of aggregation was 13.2% (inactive). In addition, the values for the nuclei count in assay [2] and in assay [3] were 104% and 110%, respectively. The figures for the fluorescence slope in assay [4] and in assay [6] were -0.469 (inactive) and 0.00509 (inactive), respectively. Also, the NADPH fluorescence slope in assay [5] was 2.1e-05 (inactive).
On to `CC(=O)c1cc(-c2ccccc2)n(CC(=O)N2CCC(N3CCCCC3)CC2)c1C`, for which the cell count in assay [1] was 263. Moreover, the inhibition in assay [1] is 7.9% (inactive); in assay [3], -37.4% (inactive); in assay [7] it was 14.8% (inactive); in assay [8], 30.7% (inactive). The inhibition of aggregation in assay [2] is -0.7% (inactive). Moreover, the nuclei count was found to be 96.8% in assay [2] and 115% in assay [3]. Moreover, the fluorescence slope was -0.545 (inactive) in assay [4] and 0.00662 (inactive) in assay [6]. Also, the NADPH fluorescence slope in assay [5] is -3.5e-05 (inactive).
On to `CCn1c(=O)cc(SCC(=O)Nc2cccnc2)c2ccccc21`, for which the cell count in assay [1] came out at 369. Besides, the inhibition in assay [1] is -8.6% (inactive); in assay [3] it was -15.9% (inactive); in assay [7], 2.11% (inactive); in assay [8], -5.54% (inactive). The inhibition of aggregation in assay [2] is 4.3% (inactive). Moreover, the nuclei count is 101% in assay [2] and 116% in assay [3]. Further, the fluorescence slope in assay [4] was -0.463 (inactive); in assay [6] it was 0.00646 (inactive). For the same molecule, in assay [5], the NADPH fluorescence slope was 2.2e-05 (inactive).

For orientation: inhibition means the relative decrease from the control value, in per cent.
